Structures are written as SMILES.

The text below walks through data of ChEMBL document CHEMBL1129746, “Structure-based design of HIV protease inhibitors: sulfonamide-containing 5,6-dihydro-4-hydroxy-2-pyrones as non-peptidic inhibitors” (J Med Chem, 1996).

Data set [1] addresses Human immunodeficiency virus type 1 protease (Human immunodeficiency virus 1) (UniProt Q72874). Kind of data set: (§1) Tested for inhibition of HIV protease.
In data set [2] the target is Human immunodeficiency virus type 1 protease (Human immunodeficiency virus 1, UniProt Q72874). The data set is described as §1. In outline:
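Ki measured against a tandemly linked (single-chain) HIV protease construct, used because the native dimeric enzyme dissociates at low enzyme concentration.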

Data set [3] concerns the target Human immunodeficiency virus 1. Kind of data set: Tested for antiviral activity in HIV-1 IIIB-infected H9 cells.
A short description of data set [4]: Oral bioavailability of compound reported after 5 mg/kg i.v. dose in rat. The format is ADME, organism-based. Particulars: in vivo, 10 mg/kg, in the assay text read “after 10 mg/kg oral dose” for “after 5 mg/kg i.v. dose”. Put shortly: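 Rats given 10 mg/kg orally (n = 9) in 0.01 M sodium hydroxide, pH 10, at 2 mg/g, and 5 mg/kg intravenously (n = 3) in 10% propylene glycol/22.5% hydroxypropyl-β-cyclodextrin. Time-course blood levels compared; F calculated relative to the intravenous dose.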

Data set [5] deals with Cathepsin D (Homo sapiens, UniProt P07339). The data set can be described thus: Compound was tested for inhibition human Cathepsin D.
Chain of Cathepsin D (P07339 65-162 limits assumed): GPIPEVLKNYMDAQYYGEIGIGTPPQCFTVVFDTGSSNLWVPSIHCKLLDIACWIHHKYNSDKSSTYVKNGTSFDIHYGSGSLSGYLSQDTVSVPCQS
Chain of Cathepsin D (P07339 169-412 limits assumed): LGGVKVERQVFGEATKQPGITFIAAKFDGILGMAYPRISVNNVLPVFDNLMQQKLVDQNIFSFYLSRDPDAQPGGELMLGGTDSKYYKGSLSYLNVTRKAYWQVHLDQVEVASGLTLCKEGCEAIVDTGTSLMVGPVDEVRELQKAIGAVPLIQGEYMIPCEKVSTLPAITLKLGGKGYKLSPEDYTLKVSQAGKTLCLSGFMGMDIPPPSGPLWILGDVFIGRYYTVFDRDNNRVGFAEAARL
The target of data set [6] is Human immunodeficiency virus type 1 protease (Human immunodeficiency virus 1, UniProt Q72874, L33I/L63I/Q7K). The data set can be described thus: Compound was tested for inhibition of HIV protease triple mutant (Q7K/L33I/L63I).
Data set [7] in a line: Volume distribution of compound reported after 5 mg/kg i.v. dose in rat. The class given is ADME, organism-based. Also noted: dose 5 mg/kg, route intravenous. The following applies: in vivo, iv, read-out: Vss. Put shortly:
(§2)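 Rats (n = 3) dosed intravenously at 5 mg/kg in 10% propylene glycol with 22.5% (hydroxypropyl)-β-cyclodextrin (2 mg/g formulation). Blood levels followed over time to derive total clearance and steady-state volume.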

The nature of data set [8]: in vivo. Particulars: rat, plasma, iv, 5 mg/kg.
Data set [9] has as its target T1, Cathepsin E (Homo sapiens, UniProt P14091).
T1 sequence (P14091 whole entry): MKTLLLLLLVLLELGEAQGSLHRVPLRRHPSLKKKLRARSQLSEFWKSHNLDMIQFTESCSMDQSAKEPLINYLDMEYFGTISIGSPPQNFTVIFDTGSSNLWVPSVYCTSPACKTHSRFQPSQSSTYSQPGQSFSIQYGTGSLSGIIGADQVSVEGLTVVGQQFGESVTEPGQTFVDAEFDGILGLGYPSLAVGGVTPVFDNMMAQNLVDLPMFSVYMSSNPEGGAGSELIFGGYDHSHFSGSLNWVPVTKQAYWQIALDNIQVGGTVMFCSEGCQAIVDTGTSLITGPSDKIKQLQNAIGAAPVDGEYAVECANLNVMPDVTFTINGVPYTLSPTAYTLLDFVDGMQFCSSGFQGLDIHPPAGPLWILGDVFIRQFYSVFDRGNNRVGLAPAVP
The data set can be described thus: Compound was tested for inhibition human Cathepsin E.

For data set [10], the target named is Human immunodeficiency virus type 1 protease (Human immunodeficiency virus 1) (UniProt Q72874). Kind of data set: Compound was tested for inhibition of HIV protease in AZT Resistant HIV-1 clinical isolates in primary PBMC. Put shortly:
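A panel of 10 AZT-resistant HIV-1 clinical isolates was grown in primary PBMC using a standardized PBMC drug-susceptibility assay.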

For data set [11], the target named is Pepsin A (Homo sapiens, UniProt P0DJD9). The data set can be described thus: Inhibition of human pepsin.
Chain of Pepsin A (P0DJD9 whole entry): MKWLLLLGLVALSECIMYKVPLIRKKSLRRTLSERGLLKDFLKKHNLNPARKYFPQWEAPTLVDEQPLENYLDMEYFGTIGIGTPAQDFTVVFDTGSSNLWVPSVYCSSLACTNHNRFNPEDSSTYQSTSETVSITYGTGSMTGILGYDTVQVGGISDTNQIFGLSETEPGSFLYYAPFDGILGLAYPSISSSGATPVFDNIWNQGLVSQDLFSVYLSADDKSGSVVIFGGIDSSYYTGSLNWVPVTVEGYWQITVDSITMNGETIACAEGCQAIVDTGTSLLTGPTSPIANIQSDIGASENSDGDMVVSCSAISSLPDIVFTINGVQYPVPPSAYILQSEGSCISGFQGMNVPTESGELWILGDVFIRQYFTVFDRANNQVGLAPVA
A short description of data set [12]: Totla clearance of compound reported after 5 mg/kg i.v. dose in rat. The format is ADME, organism-based. Also noted: dose 5 mg/kg, route intravenous. The following applies: in vivo, iv, read-out: CLtotal (converted). In outline: as §2
For data set [13], the system named is Human immunodeficiency virus type 1 protease (Human immunodeficiency virus 1), Q72874 [Q7K,L33I,L63I].

As to `CCC[C@@]1(CCc2ccccc2)CC(=O)C([C@@H](CC)c2cccc(NS(=O)(=O)c3ccc(C(F)(F)F)cn3)c2)=C(O)O1` (stereo in doubt; form 2) [listing 1 of 2 here], in data set [1], it took 1800 nM to reach the 90% level (IC90).

As to `CCC[C@]1(CCc2ccccc2)CC(=O)C([C@@H](CC)c2cccc(NS(=O)(=O)c3cn(C)cn3)c2)=C(O)O1` (stereo in doubt; Vb) [listing 1 of 2 here], it took 560 nM to reach the 90% level in data set [1] (IC90). This IC90 lies about 3.2-fold lower than the previous one.

Take `CCCC1(CCc2ccccc2)CC(=O)C(C(CC)c2cccc(NS(=O)(=O)c3cccc4cccnc34)c2)=C(O)O1` (configuration not stated): in data set [1], it took 3000 nM to reach the 90% level (IC90). For the same compound, the Ki (as a rule, the equilibrium dissociation constant of an inhibitor or competing ligand from its target) in data set [2] turned out to be 3 nM.

With `CCC(Cc1ccccc1)c1cc(O)c(C(CC)c2ccccc2)c(=O)o1` (configuration not stated), the IC50 (in general, the concentration that gives 50% inhibition) in data set [3] is 3000 nM.

As to `CCC[C@]1(CCc2ccccc2)CC(=O)C([C@@H](CC)c2cccc(NS(=O)(=O)c3cn(C)cn3)c2)=C(O)O1` (stereo in doubt; Va) [listing 1 of 2 here], it took 1000 nM to reach the 90% level in [1] (IC90).

With `CCC[C@@]1(CCc2ccccc2)CC(=O)C([C@@H](CC)c2cccc(NS(=O)(=O)c3ccc(C(F)(F)F)cn3)c2)=C(O)O1` (stereo in doubt; form 1) [listing 1 of 2 here], the Ki in data set [2] was 0.22 nM.

Take `CCC[C@@]1(CCc2ccccc2)CC(O)=C([C@H](CC)c2cccc(NS(=O)(=O)c3ccc(C(F)(F)F)cn3)c2)C(=O)O1`: the bioavailability (usually the share of a dose that reaches the circulation, judged against a reference dose that is usually intravenous) in [4] is 30%. Moreover, the inhibition constant Ki in data set [5] is 15000 nM; in data set [6] it was less than 1 nM; in data set [9], 9000 nM; in data set [11], 2000 nM. In data set [7], the Vd is 0.51 L/kg. In addition, the half-life (commonly how long it takes for the measured level to halve) in data set [8] was 5.4 h. Also, the 90% effect concentration (IC90) (in general, the point of the concentration-response curve where the effect stands at 90%) in data set [10] was determined as 150 nM. Besides, the clearance in data set [12] was 2.83 mL/min/kg.

As to `CCCC1(CCc2ccccc2)C=c2oc(=O)c(C(CC)c3ccccc3)c(O)c2=CC1` (configuration not stated), in data set [2], affinity was put at a Ki of 35 nM.

`CCCC1(CCc2ccccc2)CC(=O)C(C(CC)c2cccc(NS(=O)(=O)c3cn(C)cn3)c2)=C(O)O1` (configuration not stated) yielded an IC90 in data set [13] of 900 nM. In [6], this compound returned an IC50 of 500 nM and an inhibition constant (Ki) of 1 nM.

`CCC[C@@]1(CCc2ccccc2)CC(=O)C([C@@H](CC)c2cccc(NS(=O)(=O)c3ccc(C(F)(F)F)cn3)c2)=C(O)O1` (stereo in doubt; form 1) [listing 2 of 2 here]: in [1], the IC90 is 3000 nM.

Regarding `CCC[C@]1(CCc2ccccc2)CC(=O)C([C@@H](CC)c2cccc(NS(=O)(=O)c3cn(C)cn3)c2)=C(O)O1` (stereo in doubt; Vd) [listing 1 of 2 here], the IC90 in data set [1] is greater than 1000 nM.

Take `CCC[C@]1(CCc2ccccc2)CC(=O)C([C@@H](CC)c2cccc(NS(=O)(=O)c3cn(C)cn3)c2)=C(O)O1` (stereo in doubt; Vc) [listing 1 of 2 here]: in data set [2], affinity was put at a Ki of 1 nM. In [3], this compound showed an IC50 greater than 1000 nM.

Turning to `CCC[C@@]1(CCc2ccccc2)CC(=O)C([C@@H](CC)c2cccc(NS(=O)(=O)c3ccc(C(F)(F)F)cn3)c2)=C(O)O1` (stereo in doubt; form 2) [listing 2 of 2 here], the Ki in data set [2] was determined as 0.032 nM. This lies in the picomolar range.

In [1], `CCC[C@]1(CCc2ccccc2)CC(=O)C([C@@H](CC)c2cccc(NS(=O)(=O)c3ccc(C#N)cn3)c2)=C(O)O1` came in with an IC90 greater than 1000 nM. Also, in data set [2], the affinity corresponds to a Ki of 0.12 nM. This compound also had an IC50 in [3] greater than 1000 nM.

For `CCC[C@]1(CCc2ccccc2)CC(=O)C([C@@H](CC)c2cccc(NS(=O)(=O)c3cn(C)cn3)c2)=C(O)O1` (stereo in doubt; Vb) [listing 2 of 2 here], the affinity in data set [2] corresponds to a Ki of 0.06 nM. Further, the IC50 in [3] is 130 nM.

Consider `CCCC1(CCc2ccccc2)CC(=O)C(C(CC)c2cccc(NS(=O)(=O)c3ccc(C#N)cc3)c2)=C(O)O1` (configuration not stated), for which the 90% effect level in data set [1] (IC90) was put at 4200 nM. The Ki in data set [2] amounted to 8 nM.

Turning to `CCC[C@]1(CCc2ccccc2)CC(=O)C([C@@H](CC)c2cccc(NS(=O)(=O)c3cn(C)cn3)c2)=C(O)O1` (stereo in doubt; Vd) [listing 2 of 2 here], the Ki in [2] was 0.03 nM. The IC50 in data set [3] was greater than 1000 nM.

In turn, `CCC[C@]1(CCc2ccccc2)CC(=O)C([C@H](CC)c2cccc(NS(=O)(=O)c3ccc(C(F)(F)F)cn3)c2)=C(O)O1` displayed an IC90 in [1] of 840 nM. Further, the Ki in data set [2] was found to be 0.018 nM. The IC50 in data set [3] is 140 nM.

`CCC[C@]1(CCc2ccccc2)CC(=O)C([C@@H](CC)c2cccc(NS(=O)(=O)c3cn(C)cn3)c2)=C(O)O1` (stereo in doubt; Vc) [listing 2 of 2 here] registered an IC90 in data set [1] greater than 1000 nM.

Take `CCCC1(CCc2ccccc2)CC(=O)C(C(CC)c2cccc(NS(=O)(=O)c3ccc(F)cc3)c2)=C(O)O1` (configuration not stated): in data set [1], the IC90 was determined as 4300 nM. This compound also had a Ki in [2] of 6 nM.

On to `CCC[C@]1(CCc2ccccc2)CC(=O)C([C@H](CC)c2cccc(NS(=O)(=O)c3ccc(C#N)cn3)c2)=C(O)O1`, for which, in [1], the 90% effect concentration (IC90) came out at 1000 nM. This compound returned a Ki in data set [2] of 0.1 nM. The compound further came in with an IC50 in data set [3] of 490 nM.

On to `CCC[C@@]1(CCc2ccccc2)CC(=O)C([C@@H](CC)c2cccc(NS(=O)(=O)c3ccc(C#N)cn3)c2)=C(O)O1`, for which the 90% effect level in [1] (IC90) was put at 890 nM. For the same compound, the affinity in data set [2] corresponds to a Ki of 0.04 nM. This compound also registered an IC50 in data set [3] of 110 nM.

The compound `CCCC1(CCc2ccccc2)CC(=O)C(C(CC)c2cccc(NS(=O)(=O)c3ccccc3)c2)=C(O)O1` (configuration not stated) returned an IC90 in data set [1] of 7300 nM. The compound also came in with an inhibitory constant (Ki) in data set [2] of 17 nM.

`CCC[C@@]1(CCc2ccccc2)CC(O)=C([C@H](CC)c2cccc(NS(=O)(=O)c3ccc(C#N)cn3)c2)C(=O)O1`: in [1], the IC90 amounted to 260 nM. In [2], this compound came in with a Ki of 0.007 nM.

The compound `CCC[C@]1(CCc2ccccc2)CC(=O)C([C@@H](CC)c2cccc(NS(=O)(=O)c3cn(C)cn3)c2)=C(O)O1` (stereo in doubt; Va) [listing 2 of 2 here] showed a Ki in data set [2] of 0.12 nM. The same compound displayed a half-maximal inhibitory concentration (IC50) in data set [3] of 580 nM.
